ChEMBL document CHEMBL1268908, “Design, synthesis, radiolabeling, and in vivo evaluation of carbon-11 labeled N-[2-[4-(3-cyanopyridin-2-yl)piperazin-1-yl]ethyl]-3-methoxybenzamide, a potential positron emission tomography tracer for the dopamine D(4) receptors” (J Med Chem, 2010)

Columns and labels:
[1] = Biodistribution in rhesus monkey occipital lobe at 150.3 MBq, iv after 67.5 mins; assay type: ADME, organism-based, Macaca mulatta; conditions: in vivo, 1.125 h
Hippocampus [2] = test: Biodistribution in rhesus monkey hippocampus at 150.3 MBq, iv after 57.5 mins; assay type: ADME, organism-based, Macaca mulatta; conditions: in vivo
Summary of the method: (§1)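 Male rhesus monkey under ketamine 10 mg/kg im, head fixed; 20 min 68Ge-68Ga transmission scan, then 90 min dynamic 3D PET (6×0.5, 7×1, 20×2, 8×5 min frames) after iv [11C]-labelled tracer in saline, specific radioactivity about 2.9 TBq/μmol at injection. Regions defined on T1-weighted MRI; uptake expressed as % injected dose per mL.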

[3] = Biodistribution in rhesus monkey cerebellum at 150.3 MBq, iv after 17 mins; conditions: in vivo
[4] = Biodistribution in rhesus monkey cerebellum at 150.3 MBq, iv after 35 mins; assay type: ADME, organism-based, Macaca mulatta; conditions: in vivo
Summary of the method: (§2)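 Male rhesus monkey under ketamine (10 mg/kg im) with head fixation. After a 20 min 68Ge-68Ga transmission scan, the [11C]-labelled tracer in saline (pH 7.4) was injected iv, at 2.9 TBq/μmol specific radioactivity at injection. A dynamic 3D PET scan followed over 90 min (6×0.5, 7×1, 20×2, 8×5 min frames). Regions were defined on T1-weighted 1.5 T MRI, and uptake is given as %ID/mL.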

[5] = Biodistribution in rhesus monkey occipital lobe at 150.3 MBq, iv after 8.5 mins; assay type: ADME, organism-based, Macaca mulatta; conditions: in vivo
Hippocampus [6] = test: Biodistribution in rhesus monkey hippocampus at 150.3 MBq, iv after 33 mins; assay type: ADME, organism-based, Macaca mulatta; conditions: in vivo, 0.55 h; summary of the method: as §1
Striatum [7] = test: Biodistribution in rhesus monkey striatum at 150.3 MBq, iv after 45 mins; assay type: ADME, organism-based, Macaca mulatta; conditions: in vivo, 0.75 h
Hippocampus [8] = test: Biodistribution in rhesus monkey hippocampus at 150.3 MBq, iv after 8.5 mins; assay type: ADME, organism-based, Macaca mulatta; conditions: in vivo; summary of the method: as §1
[9] = Biodistribution in rhesus monkey cingulate cortex at 150.3 MBq, iv after 49 mins; assay type: ADME, organism-based, Macaca mulatta; conditions: in vivo
Summary of the method: (§3)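 Single male rhesus monkey anesthetized with ketamine 10 mg/kg im, head fixed. Attenuation correction by 20 min 68Ge-68Ga transmission scan. [11C]-tracer in saline (pH 7.4) given iv, specific radioactivity 2.9 TBq/μmol at injection. Dynamic 3D PET emission scan over 90 min in frames of 0.5 to 5 min. MRI T1 images used to define VOIs. Uptake expressed as […].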

[10] = Biodistribution in rhesus monkey cerebellum at 150.3 MBq, iv after 3.5 mins; assay type: ADME, organism-based, Macaca mulatta; conditions: in vivo; summary of the method: as §2
[11] = Biodistribution in rhesus monkey cingulate cortex at 150.3 MBq, iv after 5.5 mins; assay type: ADME, organism-based, Macaca mulatta; conditions: in vivo; summary of the method: as §3
Striatum [12] = test: Biodistribution in rhesus monkey striatum at 150.3 MBq, iv after 31 mins; assay type: ADME, organism-based, Macaca mulatta; conditions: in vivo
Striatum [13] = test: Biodistribution in rhesus monkey striatum at 150.3 MBq, iv after 29 mins; assay type: ADME, organism-based, Macaca mulatta; conditions: in vivo
[14] = Biodistribution in rhesus monkey cerebellum at 150.3 MBq, iv after 2.25 mins; assay type: ADME, organism-based, Macaca mulatta; conditions: in vivo, 135 s; summary of the method: as §2
[15] = Biodistribution in rhesus monkey entorhinal cortex at 150.3 MBq, iv after 23 mins; assay type: ADME, organism-based, Macaca mulatta; conditions: in vivo; summary of the method: as §3
[16] = Biodistribution in rhesus monkey cerebellum at 150.3 MBq, iv after 25 mins; assay type: ADME, organism-based, Macaca mulatta; conditions: in vivo; summary of the method: as §2
[17] = Biodistribution in rhesus monkey entorhinal cortex at 150.3 MBq, iv after 1.75 mins; assay type: ADME, organism-based, Macaca mulatta; conditions: in vivo, 105 s; summary of the method: as §3
Striatum [18] = test: Biodistribution in rhesus monkey striatum at 150.3 MBq, iv after 25 mins; assay type: ADME, organism-based, Macaca mulatta; conditions: in vivo
Hippocampus [19] = test: Biodistribution in rhesus monkey hippocampus at 150.3 MBq, iv after 15 mins; assay type: ADME, organism-based, Macaca mulatta; conditions: in vivo, 0.25 h; summary of the method: as §3
Striatum [20] = test: Biodistribution in rhesus monkey striatum at 150.3 MBq, iv after 77.5 mins; assay type: ADME, organism-based, Macaca mulatta; conditions: in vivo
Hippocampus [21] = test: Biodistribution in rhesus monkey hippocampus at 150.3 MBq, iv after 11 mins; assay type: ADME, organism-based, Macaca mulatta; conditions: in vivo; summary of the method: as §3
[22] = Biodistribution in rhesus monkey entorhinal cortex at 150.3 MBq, iv after 33 mins; assay type: ADME, organism-based, Macaca mulatta; conditions: in vivo, 0.55 h; summary of the method: as §3
Hippocampus [23] = test: Biodistribution in rhesus monkey hippocampus at 150.3 MBq, iv after 77.5 mins; assay type: ADME, organism-based, Macaca mulatta; conditions: in vivo; summary of the method: as §1
[24] = Biodistribution in rhesus monkey entorhinal cortex at 150.3 MBq, iv after 4.5 mins; assay type: ADME, organism-based, Macaca mulatta; conditions: in vivo, 0.075 h; summary of the method: as §3
[25] = Biodistribution in rhesus monkey cingulate cortex at 150.3 MBq, iv after 47 mins; assay type: ADME, organism-based, Macaca mulatta; conditions: in vivo; summary of the method: as §2
[26] = Biodistribution in rhesus monkey entorhinal cortex at 150.3 MBq, iv after 13 mins; assay type: ADME, organism-based, Macaca mulatta; conditions: in vivo; summary of the method: as §3
[27] = Biodistribution in rhesus monkey cerebellum at 150.3 MBq, iv after 8.5 mins; assay type: ADME, organism-based, Macaca mulatta; conditions: in vivo; summary of the method: as §2
Striatum [28] = test: Biodistribution in rhesus monkey striatum at 150.3 MBq, iv after 0.25 mins; assay type: ADME, organism-based, Macaca mulatta; conditions: in vivo, 15 s

Drug uptake [1]: 7.697 kBq/ml
Drug uptake (Hippocampus [2]): 7.745 kBq/ml
Drug uptake [3]: 18.41 kBq/ml
Drug uptake [4]: 11.95 kBq/ml
Drug uptake [5]: 25.53 kBq/ml
Drug uptake (Hippocampus [6]): 13.18 kBq/ml
Drug uptake (Striatum [7]): 11.04 kBq/ml
Drug uptake (Hippocampus [8]): 30.9853 kBq/ml
Drug uptake [9]: 10.6 kBq/ml
Drug uptake [10]: 38.562 kBq/ml
Drug uptake [11]: 36.57 kBq/ml
Drug uptake (Striatum [12]): 14.4435 kBq/ml
Drug uptake (Striatum [13]): 15.32 kBq/ml
Drug uptake [14]: 44.35 kBq/ml
Drug uptake [15]: 16.74 kBq/ml
Drug uptake [16]: 15.53 kBq/ml
Drug uptake [17]: 39.28 kBq/ml
Drug uptake (Striatum [18]): 17.99 kBq/ml
Drug uptake (Hippocampus [19]): 20.97 kBq/ml
Drug uptake (Striatum [20]): 8.262 kBq/ml
Drug uptake (Hippocampus [21]): 27 kBq/ml
Drug uptake [22]: 16.29 kBq/ml
Drug uptake (Hippocampus [23]): 8.119 kBq/ml
Drug uptake [24]: 33.7 kBq/ml
Drug uptake [25]: 10.29 kBq/ml
Drug uptake [26]: 22.48 kBq/ml
Drug uptake [27]: 27.59 kBq/ml
Drug uptake (Striatum [28]): 42.71 kBq/ml
SMILES: [11CH3]Oc1cccc(C(=O)NCCN2CCN(c3ncccc3C#N)CC2)c1
